The values below come from ChEMBL document CHEMBL4513216, “Probing the Open Global Health Chemical Diversity Library for Multistage-Active Starting Points for Next-Generation Antimalarials” (ACS Infect Dis, 2020).

This series in a line: Toxicity liver stage against HepG2, at 10uM. As to conditions: human, HepG2-A16-CD81EGFP cells; read-out: INHIBITION
It counts as cell-based. Also on record: test concentration 10 uM, cell line HepG2-A16-CD81EGFP. In outline: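 Uninfected HepG2-A16-CD81EGFP cells, 3 × 10^3 per well, 1536-well, plated on prespotted compound at 10 μM final, parasite-free screening media added to match infected plates; puromycin 10 μM positive, DMSO 0.5% negative; run in parallel with 48 h PbLuc assay at 37 °C, 5% CO2; viability by CellTiter-Glo luminescence, normalized to controls.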
Turning to `Cc1cc(CN2CC[C@H]3[C@H]2CCN3CC(=O)N(C)C)oc1C`, the cytotoxicity at 10 µM is -5.6%. Under `CCc1ccccc1C(=O)N1CCCC1CC(=O)c1cnn(C)c1` (stereo not drawn) stands -1.22%.

Take `Cc1ccccc1C1(C(=O)NCCN(C(C)C)C(C)C)CCOCC1`: the cytotoxicity at 10 µM was -6.51%.

`CNC(=O)CCCNCc1c(C)nn(C)c1N(C)C`: the cytotoxicity at 10 µM is -8.18%. Under `Cc1ccc(C)c(NC(=O)Cn2nc(C)c(C#N)c2N)c1` stands -4.57%. For `O=C(c1cn(Cc2ccccc2)c2ncccc12)N1CCOCC1`, the cytotoxicity at 10 µM is -0.142%. Under `NC(=O)c1cc2c(nc1-c1ccc3c(c1)CCO3)CCC2` stands -11.3%; under `c1cncc(CN2CCC(NCCc3ccc4c(c3)OCO4)CC2)c1`, -9.62%; under `CO[C@H]1CN(C(=O)OC(C)(C)C)CC1NCc1cc[nH]c1` (stereo partly drawn), -46.6%. Under `Cc1ccc(CN2CCOC3(CCN(C(=O)C4CC=CC4)CC3)C2)cc1` stands 15.5%; under `O=c1c2cccnc2ccn1Cc1nccn1C1CC1`, -4.87%; under `Nc1cc(C(=O)N2CCC3(CC2)Nc2ccccc2NC3=O)ccn1`, 6.13%.

Regarding `Cc1ncc(CN2CCc3c(nc4cc(C5CC5)nn4c3O)C2)n1C`, the cytotoxicity at 10 µM was 6.62%. Under `Cc1cnc(C)c(N2CCN(CC3CCCO3)CC2)n1` (stereo not drawn) stands 5.82%.

With `Cc1cc(CN2C[C@@H]3COC[C@]3(CNC(=O)N(C)C)C2)no1`, the cytotoxicity at 10 µM is -71.4%. Under `OCCNc1cc(-c2ccccc2)ncn1` stands -7.94%; under `O=C1N(Cc2cccc(F)c2)CCC12CCN(c1ccccn1)CC2`, -1.16%; under `O=C(NCCc1ccc(Cl)s1)NCc1nnc2n1CCCC2`, -2.45%. With `CCNC(=O)N1CCN(Cc2nc3ccccc3[nH]2)[C@@H]2CS(=O)(=O)C[C@@H]21`, the cytotoxicity at 10 µM came to 14.1%. Under `CC(C)NS(=O)(=O)c1cc(C(=O)O)cc(-c2ccc3c(c2)OCCO3)c1` stands -2.34%; under `Cc1ccc(C(O)CNC(=O)c2cccnc2O)cc1` (stereo not drawn), 11%. Under `COc1ccc2nc(CCNC(=O)c3cc(CC(C)C)no3)[nH]c2c1` stands 0.808%; under `CN1C(=O)CC(C(=O)O)C12CCN(Cc1ccc(F)cc1Cl)CC2` (stereo not drawn), -4.88%; under `CNC(=O)C1Cc2ccccc2CN1C(=O)CC(C)C` (stereo not drawn), -150%.

For the molecule `Cc1cc(N(C)CCn2ccnc2C)n2nccc2n1`, the cytotoxicity at 10 µM was determined as 4.09%. For `CCCc1nnc(N2CCC(N3CCCC3)CC2)o1` the value was -16.3%; for `OCC1COCCN(c2ncccc2C(F)(F)F)C1` (stereo not drawn), -9.34%. Take `O=C(O)CCn1ccc(=O)c2ccccc21`: the cytotoxicity at 10 µM is 0.148%. Under `CN1C[C@@H](F)[C@@H](OCc2nc3ccc(C#N)cc3[nH]2)C1` stands 0.434%. Under `CCN(C(=O)c1ccccc1I)C1CC(=O)NC1=O` (stereo not drawn) stands -3.86%; under `CCn1ccnc1S(=O)(=O)Cc1ccc(C(N)=O)cc1`, -3.8%; under `O=C(Nc1ccc(-n2cccn2)c(F)c1)C1CCN(C(=O)C2CC2)CC1`, 1.48%. As for `N#CCCNC(=O)CSc1cc(F)ccc1F`, the cytotoxicity at 10 µM is -3.74%. Under `CS(=O)(=O)NCC1OCCc2cn(CC3CC3)nc21` (stereo not drawn) stands 8.19%; under `Cc1ccccc1-n1ncc2c(=O)n(CCN3CCCCC3)cnc21`, -8.47%; under `Cc1ccccc1CNC(=O)c1ccccc1-n1cnc(CN)c1`, -7.22%. Under `CC(C)c1sc(Cl)nc1C(=O)N1CCN(Cc2ccccc2)CC1` stands -2.7%.

As for `Cc1nc2[nH]cnc(Nc3cc(C)n(C)n3)c-2n1`, the cytotoxicity at 10 µM worked out at 6.69%. For `COCCN1C[C@@H](C)[C@@]2(COCCN(C(=O)c3cccc(C)n3)C2)C1` the value was 7.13%; for `O=C(CCCn1cnc2ccccc2c1=O)Nc1nc[nH]n1`, -4.84%.

On to `Cc1nc(CN2C(=O)COC3(CCN(Cc4ccco4)CC3)C2C)cs1` (stereo not drawn), for which the cytotoxicity at 10 µM was -13.5%. Under `CC(C)c1nnc(NC(=O)C2CSCN2C(=O)C2CCC2)s1` (stereo not drawn) stands 5.04%; under `CNC(=O)C(C)(C)N1CCC[C@H]1C(=O)NC(C)(C)C`, -2.63%; under `Cc1cc(NC(=O)C(C)N2CCCN(c3nccs3)CC2)on1` (stereo not drawn), 1.79%. Under `CCn1c(CC2CCN(C(=O)C3CNCCO3)CC2)nn(C)c1=O` (stereo not drawn) stands 2.14%; under `O=C(C1CCCC1)N1CC2(CCN(C3COC3)C2)OCc2ccccc21` (stereo not drawn), 4.92%. For `O=c1c2ccccc2nnn1CN(CC1CCOC1)C1CC1` (stereo not drawn) the value was -0.543%. As to `Cc1ncsc1CN1Cc2cn(C)nc2C(COCC2CC2)C1` (stereo not drawn), the cytotoxicity at 10 µM was -67.3%. For `CN(C)C(=O)c1cnc2n1CCN(Cc1ccncc1)C2` the value was -69.4%. For `CC(C)CC(=O)N1C[C@@H]2CCN(c3ncccn3)C[C@@H]2C1` the value was -1.63%; for `CC(C)(CNC(=O)NCCOc1cccc(F)c1)C(N)=O`, -8.93%; for `CCS(=O)(=O)c1ccc(N2CCC(N)CC2)cc1`, -6.44%.

Take `Cc1nnc(CN(Cc2ccccc2C(F)(F)F)C2CC2)o1`: the cytotoxicity at 10 µM was 8.32%.

In the case of `CC1(C)CC(N(Cc2ccccc2)Cc2c[nH]cn2)CC(C)(C)N1`, the cytotoxicity at 10 µM is 5.28%. Under `CCNC(=O)[C@@H]1C[C@H](N)CN1C(=O)CCc1ccccc1Cl` stands 4.79%; under `Cc1ncc(C(=O)NCCNC(=O)Cc2cccc(F)c2)s1`, -4.53%. For `O=C(c1cscn1)N1CCC(Cn2cc(-c3ccsc3)nn2)CC1` the value was 0.259%; for `Cc1nc(CN2CCCC2C(=O)OCc2ccccc2)oc1C` (stereo not drawn), -1.86%; for `NC(=O)C1CCN(c2nc3nccc(-c4ccncc4)c3c(=O)[nH]2)CC1`, 6.09%. For `COC(=O)C1CN(Cc2nc(C(C)(C)C)cs2)C[C@@H](C)O1` (stereo partly drawn) the value was -8.22%; for `O=S(=O)(Cc1ccccc1)NCCc1nnc2n1CCC2`, 14.5%.

For the molecule `CSCCC(=O)N[C@H]1CC[C@H](Nc2nccc(-c3ccncc3)n2)C1`, the cytotoxicity at 10 µM is -0.664%.

Regarding `Cn1cc(C2CCCN2Cc2cscn2)cn1` (stereo not drawn), the cytotoxicity at 10 µM stood at 4.24%. In the case of `CC1CCN(C(=O)C2CC(=O)N(c3cnn(C(C)C)c3)C2)CC1` (stereo not drawn), the cytotoxicity at 10 µM was -0.343%. For `Cn1cnc2ccc(NC(=O)CCCn3cccn3)cc2c1=O` the value was 4.31%; for `CC(C)(C)CN(CCC#N)C(=O)c1cccc(CN2CCCC2)c1`, 0.234%. For `Cc1nc(C)n(CC2CCCN2Cc2nc(N)c3ccccc3n2)n1` (stereo not drawn) the value was -0.192%; for `CCc1ncc2c(n1)CN(C(=O)COC)C2`, -19.4%; for `c1csc(CN2CC[C@H]3C[C@H](c4ccncn4)O[C@@H]3C2)c1`, 1.17%. For `CC(C)Oc1cccc(CNC(Cc2ccsc2)c2nccs2)c1` (stereo not drawn) the value was 0.732%. Consider `Cc1ccsc1CN(C)Cc1ncccc1C(=O)O`, for which the cytotoxicity at 10 µM is -2.55%. For `CN(Cc1cccs1)C(=O)CN1CCCC1Cn1cncn1` (stereo not drawn) the value was -15.6%; for `CN(C)C(=O)CNC(=O)c1cc2ccccc2nc1N1CCCC1`, -6.18%. For `O=C1N(CCc2ccccc2)CCCC12CCN(C(CO)CO)C2` (stereo not drawn) the value was -3.25%; for `COc1cccc(-c2ccc3nc(C4CCN(C(C)=O)CC4)nn3c2)c1`, 9.84%. For `O=c1cnc2ccccc2n1CCCn1cccn1` the value was -26.4%. Take `Fc1cccc(CN2CCO[C@H]3[C@@H](OCc4ccccn4)CC[C@@H]32)c1`: the cytotoxicity at 10 µM was -0.902%.

As to `O=C(CCc1ccccc1F)NS(=O)(=O)c1ccc2c(c1)OCCCO2`, the cytotoxicity at 10 µM was -3.2%. In the case of `COc1ccccc1CN(C)c1nccc(-c2cn(C)nc2C)n1`, the cytotoxicity at 10 µM is 53.8%. For `CCN1CCN(Cc2coc(-c3cccc(F)c3)n2)CC1` the value was -7.75%. Take `CN(Cc1cccc(C#N)c1)c1ncc(C(N)=O)cc1Cl`: the cytotoxicity at 10 µM stood at 1.33%. With `CCc1cnc(N2CCC3(CC2)CCN(c2cnn(C)c2)C3=O)nc1`, the cytotoxicity at 10 µM was -2.2%. Under `CCC(=O)NC(C)c1ccccc1C` (stereo not drawn) stands 0.245%.

With `Cc1nn(Cc2ccc(C(=O)NCCCN3CCCC3=O)o2)c(C)c1Br`, the cytotoxicity at 10 µM came out at 9.35%.

For `O=C1CC(c2ccccc2C(F)(F)F)c2sc(N3CCOCC3)nc2N1` (stereo not drawn), the cytotoxicity at 10 µM came to 9.18%.

Regarding `Cn1cc(N2CCC(NC(=O)c3c(F)cccc3F)C2=O)cn1` (stereo not drawn), the cytotoxicity at 10 µM stood at 2.5%. Regarding `COc1cccc2c(C)c(C(=O)N3CCNCC3C(N)=O)[nH]c12` (stereo not drawn), the cytotoxicity at 10 µM worked out at 1.67%. As for `CN(C)c1nccc(NC(=O)c2ccncc2)n1`, the cytotoxicity at 10 µM was -4.33%. Under `O=C(CCn1cccc1)N1CCc2[nH]nc(COc3ccccc3)c2C1` stands 7.54%; under `COc1cc(C(=O)N2CCCC(c3cc(C)[nH]n3)C2)cc(OC)c1C` (stereo not drawn), -10.5%. Under `COc1ccc(CN2CCN(CCn3ccnc3)CC2)cc1F` stands -8.88%; under `CC(=O)N1CCC(c2cc(C(F)(F)F)n3ccnc3n2)CC1`, 1.56%. For the molecule `CN(CCCc1ccc(C(F)(F)F)cc1)Cc1nccn1C`, the cytotoxicity at 10 µM came out at 9.05%. For `CCn1c(CN(C)Cc2cnc(C)s2)nc2c(F)cccc21` the value was -42%. Under `CC(C)Cc1ncc2c(n1)CN(c1nc3ccccc3cc1CO)C2` stands 1.18%; under `O=C(NCCOc1ccc(Cl)cn1)Nc1ccccn1`, 9.05%.

On to `CCOCCCNC(=O)N(C)Cc1ccc(SC)c(OC)c1`, for which the cytotoxicity at 10 µM is -5.41%. Under `Cc1nnc(SCc2ccccn2)s1` stands -9.13%.
